# Data taken from ChEMBL document CHEMBL1135775 (J Med Chem, 2002).
# “And” between values parts separate entries of the source, which are not always exact repeats. Equal entries are not always repeated.
# How the values were obtained:
# [1] = Ratio of the IC50 value of Mazindol to that of the compound.; assay type: functional
# [2] = biological target: T1, Sodium-dependent noradrenaline transporter (Homo sapiens, UniProt P23975); assay: Inhibition of NE uptake in HEK cells expressing human noradrenaline transporter (hNET); assay type: functional, cell-based, HEK293
# [3] = Discrimination ratio against SERT as ratio of IC50 to that of Ki uptake to SERT.; assay type: functional
# [4] = biological target: Monoamine transporters; serotonin & dopamine (Homo sapiens) (UniProt P31645+Q01959); assay: Selectivity ratio as ratio of IC50 value against SERT to that of DAT; assay type: protein assay
# [5] = Discrimination ratio against DAT as ratio of IC50 to that of Ki uptake to DAT.; assay type: functional
# [6] = biological target: T2, Sodium-dependent dopamine transporter (Homo sapiens, UniProt Q01959); assay: Displacement of [125I]- RTI-55 from Dopamine transporter expressed in HEK cells; assay type: cell-based, HEK293
# How it was run: (§1)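 Membranes from HEK293 cells expressing hDAT, hSERT or hNET (10–15 μg protein) preincubated 10 min with test compound in Krebs-HEPES pH 7.4. Two or three experiments in duplicate; IC50 converted to Ki by Cheng-Prusoff.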
# [7] = biological target: T3, Sodium-dependent serotonin transporter (Homo sapiens, UniProt P31645); assay: Displacement of [125I]- RTI-55 from Serotonin transporter expressed in HEK cells; assay type: cell-based, HEK293; how it was run: as §1
# [8] = biological target: T3, Sodium-dependent serotonin transporter; assay: Inhibition of 5-HT uptake in HEK cells expressing human serotonin transporter (hSERT); assay type: functional, cell-based, HEK293
# How it was run: (§2)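 Scraped HEK293 cells expressing hSERT or hDAT in Krebs-HEPES, preincubated 10 min at 25 °C with test compound. Uptake started with [3H]serotonin or [3H]dopamine (20 nM final), stopped after 10 min by filtration on PEI-soaked GF/C filters.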
# [9] = Discrimination ratio against NET as ratio of IC50 to that of Ki uptake to NET.; assay type: functional
# [10] = biological target: T1, Sodium-dependent noradrenaline transporter; assay: Displacement of [125I]RTI-55 from human Norepinephrine transporter expressed in HEK cells; assay type: cell-based, HEK293
# [11] = biological target: T2, Sodium-dependent dopamine transporter; assay: Inhibition of dopamine uptake in HEK cells expressing human dopamine transporter (hDAT); assay type: functional, cell-based, HEK293; how it was run: as §2
# [12] = biological target: Monoamine transporters; Norepinephrine & dopamine (Homo sapiens) (UniProt Q01959+P23975); assay: Selectivity ratio as ratio of IC50 value against NET to that of DAT; assay type: protein assay
# [13] = biological target: Sodium-dependent dopamine transporter (Rattus norvegicus, UniProt P23977); assay: Ability to displace [3H]WIN-35428 from Dopamine Transporter of rat striatal membrane
# How it was run: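 Rat striatum (male Sprague-Dawley, 200-225 g) homogenised in ice-cold sucrose phosphate buffer pH 7.4, washed, resuspended at 10 mg/mL. Filtration on PEI-soaked GF/B filters, scintillation counting. Four experiments in triplicate.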
# [14] = biological target: T2, Sodium-dependent dopamine transporter; assay: Ability to block the uptake of […] at the Dopamine transporter of HEK cells expressing cDNA for the human transporter (hDAT); assay type: functional, cell-based, HEK293
# [15] = biological target: T1, Sodium-dependent noradrenaline transporter; assay: Ability to displace [125I]- RTI-55 binding at the Norepinephrine transporter site on HEK cells expressing cDNA for the human transporter (hNET); assay type: cell-based, HEK293
# How it was run: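 Membranes from HEK293 cells expressing hDAT, hSERT or hNET (10–15 μg protein) preincubated 10 min with test compound in Krebs-HEPES pH 7.4. Then 40–80 pM [125I]RTI-55 added, 90 min at 25 °C, GF/C filtration. […] Two or three experiments in duplicate; IC50 converted to Ki by Cheng-Prusoff.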
# [16] = biological target: Sodium-dependent dopamine transporter (Rattus norvegicus) (UniProt P23977); assay: Ability to displace [3H]WIN-35428 from Dopamine Transporter of rat striatal membrane at a concentration of 10 E-6 M
# Sequence of Sodium-dependent dopamine transporter (Rattus norvegicus) (P23977 whole entry): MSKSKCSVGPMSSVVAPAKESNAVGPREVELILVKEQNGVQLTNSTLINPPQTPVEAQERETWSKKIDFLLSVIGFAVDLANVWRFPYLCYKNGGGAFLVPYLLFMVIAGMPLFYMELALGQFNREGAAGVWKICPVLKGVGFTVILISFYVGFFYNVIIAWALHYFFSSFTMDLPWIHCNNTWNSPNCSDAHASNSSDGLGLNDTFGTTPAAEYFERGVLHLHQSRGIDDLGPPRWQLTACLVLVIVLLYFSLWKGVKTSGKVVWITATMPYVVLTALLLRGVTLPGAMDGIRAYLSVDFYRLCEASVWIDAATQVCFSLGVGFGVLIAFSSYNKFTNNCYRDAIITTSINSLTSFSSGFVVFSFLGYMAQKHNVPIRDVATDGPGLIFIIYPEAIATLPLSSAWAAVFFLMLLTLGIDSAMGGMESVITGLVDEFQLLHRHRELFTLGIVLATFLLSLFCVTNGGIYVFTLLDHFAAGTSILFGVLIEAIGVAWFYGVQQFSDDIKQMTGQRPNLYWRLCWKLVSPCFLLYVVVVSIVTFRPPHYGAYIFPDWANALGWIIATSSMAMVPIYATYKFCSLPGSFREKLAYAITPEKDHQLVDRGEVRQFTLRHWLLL
# T1 sequence (P23975 whole entry): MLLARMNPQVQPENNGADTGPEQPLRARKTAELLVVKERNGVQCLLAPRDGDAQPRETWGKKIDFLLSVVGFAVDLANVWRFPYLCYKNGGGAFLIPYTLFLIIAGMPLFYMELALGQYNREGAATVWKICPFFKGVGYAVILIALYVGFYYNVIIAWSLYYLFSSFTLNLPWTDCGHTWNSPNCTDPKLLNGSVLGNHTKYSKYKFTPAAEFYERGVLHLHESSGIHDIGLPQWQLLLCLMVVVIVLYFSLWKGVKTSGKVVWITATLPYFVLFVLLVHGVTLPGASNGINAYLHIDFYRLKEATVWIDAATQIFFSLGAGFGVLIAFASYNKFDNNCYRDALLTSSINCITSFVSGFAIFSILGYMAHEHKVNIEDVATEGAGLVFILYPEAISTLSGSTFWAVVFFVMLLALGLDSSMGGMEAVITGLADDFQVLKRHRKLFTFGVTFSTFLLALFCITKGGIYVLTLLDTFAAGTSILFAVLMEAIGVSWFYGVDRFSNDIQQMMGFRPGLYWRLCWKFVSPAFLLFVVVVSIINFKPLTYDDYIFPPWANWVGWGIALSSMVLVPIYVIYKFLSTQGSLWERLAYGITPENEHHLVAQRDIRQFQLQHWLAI
# Sequence of Monoamine transporters; Norepinephrine & dopamine (Homo sapiens) (P23975 whole entry, looked up): as the sequence (P23975 whole entry) above
# Sequence of Monoamine transporters; Norepinephrine & dopamine (Homo sapiens) (Q01959 whole entry, looked up): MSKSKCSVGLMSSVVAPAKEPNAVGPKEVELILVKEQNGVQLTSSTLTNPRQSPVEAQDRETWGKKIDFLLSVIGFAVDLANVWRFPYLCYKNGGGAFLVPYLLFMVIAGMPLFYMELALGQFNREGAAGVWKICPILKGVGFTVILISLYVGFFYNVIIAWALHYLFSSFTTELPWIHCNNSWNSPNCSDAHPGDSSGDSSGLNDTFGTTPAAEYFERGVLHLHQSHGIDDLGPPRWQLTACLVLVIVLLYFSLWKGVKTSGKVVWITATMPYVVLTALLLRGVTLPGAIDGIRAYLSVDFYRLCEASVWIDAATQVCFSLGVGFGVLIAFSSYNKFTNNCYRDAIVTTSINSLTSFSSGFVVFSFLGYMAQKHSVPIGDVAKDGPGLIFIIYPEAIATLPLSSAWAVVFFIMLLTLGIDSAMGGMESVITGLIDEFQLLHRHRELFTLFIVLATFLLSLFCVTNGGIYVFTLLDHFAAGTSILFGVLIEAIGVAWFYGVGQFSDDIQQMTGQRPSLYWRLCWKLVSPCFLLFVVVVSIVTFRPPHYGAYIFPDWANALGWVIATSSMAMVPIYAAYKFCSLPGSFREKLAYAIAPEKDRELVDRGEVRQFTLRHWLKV
# Sequence of Sodium-dependent dopamine transporter (Rattus norvegicus, UniProt P23977) (P23977 whole entry): as the sequence (P23977 whole entry) above
# T3 sequence (P31645 whole entry): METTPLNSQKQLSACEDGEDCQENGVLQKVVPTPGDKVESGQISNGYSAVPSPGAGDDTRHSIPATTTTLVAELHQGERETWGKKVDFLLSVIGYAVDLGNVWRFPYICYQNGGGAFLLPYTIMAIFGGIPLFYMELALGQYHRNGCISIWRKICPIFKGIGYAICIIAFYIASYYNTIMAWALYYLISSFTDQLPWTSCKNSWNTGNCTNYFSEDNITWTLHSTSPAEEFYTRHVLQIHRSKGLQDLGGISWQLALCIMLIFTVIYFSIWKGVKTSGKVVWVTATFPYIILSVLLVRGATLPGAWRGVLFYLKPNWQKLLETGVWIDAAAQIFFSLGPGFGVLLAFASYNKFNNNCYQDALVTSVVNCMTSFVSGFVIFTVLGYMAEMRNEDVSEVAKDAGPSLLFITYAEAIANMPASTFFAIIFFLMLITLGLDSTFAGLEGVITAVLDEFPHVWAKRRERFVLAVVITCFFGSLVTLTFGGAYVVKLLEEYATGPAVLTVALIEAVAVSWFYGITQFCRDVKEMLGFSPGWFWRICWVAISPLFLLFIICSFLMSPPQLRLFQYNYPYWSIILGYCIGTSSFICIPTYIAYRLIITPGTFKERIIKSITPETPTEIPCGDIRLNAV
# Sequence of Monoamine transporters; serotonin & dopamine (Homo sapiens) (P31645 whole entry, looked up): as the sequence (P31645 whole entry) above
# Sequence of Monoamine transporters; serotonin & dopamine (Homo sapiens) (Q01959 whole entry, looked up): as the sequence (Q01959 whole entry, looked up) above
# T2 sequence (Q01959 whole entry): as the sequence (Q01959 whole entry, looked up) above
smiles,measurement,setting,value
OC1(c2ccc(C(F)(F)F)cc2)c2ccccc2C2=NCCN21 (stereo not given),Ratio,[1],0.03
Oc1ccc(C2(O)c3ccccc3C3=NCCCN32)cc1 (stereo not given),IC50,[2],1.9 nM
same,Ratio,[3],0.8
same,Ratio,[1],2.4
same,Ratio,[4],0.9
same,Ratio,[5],0.7
same,Ki,[6],87.1 nM
same,Ki,[7],77 nM
same,IC50,[8],60 nM
same,Ratio,[9],0.005
same,Ki,[10],380 nM
same,IC50,[11],59 nM
same,Ratio,[12],4.4
OC1(c2ccc3c(c2)OCCO3)c2ccccc2C2=NCCN21 (stereo not given),Ratio,[1],0.03
OC1(c2ccc3c(c2)OCO3)c2ccccc2C2=NCCCN21 (stereo not given),IC50,[2],0.62 nM
same,Ratio,[3],3.2
same,IC50,[13],1.94 nM
same,Ratio,[4],10
same,Ratio,[5],0.8
same,Ki,[6],2.55 nM
same,Ki,[7],25.6 nM
same,IC50,[8],83 nM
same,Ratio,[9],0.07
same,IC50,[14],2.21 nM
same,Ki,[15],8.8 nM
same,Ratio,[12],3.5
CC1(c2ccc(Cl)cc2)c2ccccc2C2=NCCCN21 (stereo not given),Ratio,[1],0.3
OC1(c2ccncc2)c2ccccc2C2=NCCN21 (stereo not given),Ratio,[1],0.1
OC1(c2ccccc2)c2c(Cl)cccc2C2=NCCN21 (stereo not given),Ratio,[1],0.1
OC1(c2ccc(-c3ccccc3)cc2)c2ccccc2C2=NCCN21 (stereo not given),inhibition,[16],14.1%
same,Ratio,[1],< 0.002
OC1(c2ccc(Cl)cc2)c2ccccc2C2=NCCCN21 (stereo not given),IC50,[2],4.9 nM
same,Ratio,[3],1.4
same,Ratio,[1],8.1 and 10.1
same,Ratio,[4],23
same,Ratio,[5],2.2
same,IC50,[8],53 nM
same,Ratio,[9],2.2
same,IC50,[11],3.7 nM
same,Ratio,[12],10.6
COc1cccc2c1C1=NCCN1C2(O)c1ccc(Cl)cc1 (stereo not given),IC50,[2],4.7 nM
same,Ratio,[3],0.3
same,Ratio,[1],9
same,Ratio,[4],300
same,Ratio,[5],14.5
same,Ki,[6],2.9 nM
same,Ki,[7],870 nM
same,IC50,[8],280 nM
same,Ratio,[9],0.7
same,Ki,[10],6.8 nM
same,IC50,[11],42 nM
same,Ratio,[12],2.3
OC1(c2ccc(Cl)cc2)c2cccc(-c3ccccc3)c2C2=NCCN21 (stereo not given),Ratio,[1],0.1
COc1ccc(C2(O)c3ccccc3C3=NCCCN32)cc1 (stereo not given),IC50,[2],4.1 nM
same,Ratio,[3],1.7
same,Ratio,[1],3.2
same,Ratio,[4],1.5
same,Ratio,[5],0.8
same,Ki,[6],36.2 nM
same,Ki,[7],55.9 nM
same,IC50,[8],94 nM
same,Ratio,[9],0.05
same,Ki,[10],84 nM
same,IC50,[11],30.4 nM
same,Ratio,[12],2.3
COc1cccc2c1C(O)(c1ccc(Cl)cc1)N1CCN=C21 (stereo not given),IC50,[2],1.73 nM
same,Ratio,[3],1.8
same,Ratio,[1],0.6
same,Ratio,[4],193
same,Ratio,[5],5.8
same,Ki,[6],10.3 nM
same,Ki,[7],1990 nM
same,IC50,[8],3600 nM
same,Ratio,[9],0.07
same,Ki,[10],23.1 nM
same,IC50,[11],60 nM
same,Ratio,[12],2.2
OC1(c2ccc(Cl)cc2)c2c(ccc3c2OCO3)C2=NCCN21 (stereo not given),Ratio,[1],0.1
COC(=O)c1ccc(C2(O)c3ccccc3C3=NCCN32)cc1 (stereo not given),Ratio,[1],0.002
OC1(c2ccc3c(c2)OCO3)c2ccccc2C2=NCCN21 (stereo not given),Ratio,[1],0.4
Cc1ccc(C2(O)c3ccccc3C3=NCCN32)cc1 (stereo not given),Ratio,[1],0.1
COc1ccc(C2(O)c3ccccc3C3=NCCN32)cc1OC (stereo not given),Ratio,[1],0.001
COCC1(c2ccc(Cl)cc2)c2ccccc2C2=NCCCN21 (stereo not given),Ratio,[1],< 0.002
C=CCOc1cccc(C2(O)c3ccccc3C3=NCCCN32)c1 (stereo not given),IC50,[13],219 nM
same,Ratio,[1],0.2
OC1(c2ccc(Cl)cc2)c2cc(Cl)c(Cl)cc2C2=NCCN21 (stereo not given),IC50,[2],10 nM
same,Ratio,[3],0.3
same,Ratio,[1],0.6
same,Ratio,[4],1280
same,Ratio,[5],5.7
same,Ki,[6],1.05 nM
same,Ki,[7],1350 nM
same,IC50,[8],444 nM
same,Ratio,[9],0.3
same,Ki,[10],40 nM
same,IC50,[11],6 nM
same,Ratio,[12],38
OC1(c2ccccc2)c2cc(Cl)ccc2C2=NCCN21 (stereo not given),Ratio,[1],0.1
COc1ccc(C2(O)c3ccccc3C3=NCCN32)cc1 (stereo not given),Ratio,[1],0.4
COc1ccc2c(c1)C(O)(c1ccc(Cl)cc1)N1CCN=C21 (stereo not given),IC50,[2],1.46 nM
same,Ratio,[3],1.9
same,Ratio,[1],3.2
same,Ratio,[4],172
same,Ratio,[5],2.8
same,Ki,[6],6 nM
same,Ki,[7],1030 nM
same,IC50,[8],1960 nM
same,Ratio,[9],0.06
same,Ki,[10],23 nM
same,IC50,[11],16.7 nM
same,Ratio,[12],3.9
OC1(c2ccc(Cl)cc2)c2ccccc2C2=NCCN21 (stereo not given) [MAZINDOL],IC50,[2],4.9 nM
same,IC50,[8],94 nM
COc1ccc(C2(O)c3ccccc3C3=NCCCN32)cc1OC (stereo not given),Ratio,[1],0.1
CN(C)Cc1ccc(C2(O)c3ccccc3C3=NCCN32)cc1 (stereo not given),Ratio,[1],0.003
OC1(c2cccc(C(F)(F)F)c2)c2ccccc2C2=NCCN21 (stereo not given),Ratio,[1],0.04
OC1(c2ccc(OCc3ccccc3)cc2)c2ccccc2C2=NCCCN21 (stereo not given),Ratio,[1],0.1
C=CCOc1ccc(C2(O)c3ccccc3C3=NCCCN32)cc1 (stereo not given),Ratio,[1],0.1
Clc1ccc(C2c3ccccc3C3=NCCN32)cc1 (stereo not given),IC50,[2],6.9 nM
same,Ratio,[1],1.4
same,Ki,[6],23 nM
same,Ki,[7],26 nM
same,IC50,[8],15 nM
same,Ki,[10],170 nM
same,IC50,[11],6 nM
COC1(c2ccc(Cl)cc2)c2ccccc2C2=NCCN21 (stereo not given),IC50,[13],1010 nM
same,Ratio,[1],0.008
COc1cc(C2(O)c3ccccc3C3=NCCN32)cc(OC)c1OC (stereo not given),Ratio,[1],< 0.002
OC1(c2ccc(Cl)cc2)c2cccc(F)c2C2=NCCN21 (stereo not given),IC50,[2],5 nM
same,Ratio,[3],3.4
same,Ratio,[1],3.5
same,Ratio,[4],1.65
same,Ratio,[5],4
same,Ki,[6],23.1 nM
same,Ki,[7],38.1 nM
same,IC50,[8],129 nM
same,Ratio,[9],5.6
same,Ki,[10],0.9 nM
same,IC50,[11],91 nM
same,Ratio,[12],0.04
OC1(c2cccnc2)c2ccccc2C2=NCCN21 (stereo not given),Ratio,[1],0.013
Cc1cc(C)c2c(c1)C1=NCCN1C2(O)c1ccc(Cl)cc1 (stereo not given),Ratio,[1],0.6
OC1(c2ccccn2)c2ccccc2C2=NCCN21 (stereo not given),Ratio,[1],< 0.002
OC1(c2ccccc2)c2ccccc2C2=NCCN21 (stereo not given),IC50,[2],2.8 nM
same,Ratio,[3],1.2
same,Ratio,[1],0.1
same,Ratio,[4],1.6
same,Ratio,[5],0.7
same,Ki,[6],1070 nM
same,Ki,[7],1760 nM
same,IC50,[8],2140 nM
same,Ratio,[9],0.03
same,Ki,[10],100 nM
same,IC50,[11],730 nM
same,Ratio,[12],0.1
